Screening data deposited in PubChem BioAssay by several laboratories.
Rows were chosen to be rich in hits. Some 1.7% of all compounds tested hit in one or more screens of this group.
DSG3 Ab inh = inhibitors of pemphigus antibody binding to human desmoglein-3 | DSG3-coupled beads, scFv-anti-DSG3-GFP binding, flow cytometry; hits give low values | binding (percent of control), % at 10 µM | P32926 | 0.48% of 310,000 active;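 active = binding more than 3 SD below its plate's average and above zero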;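 also: hits lower antibody fragment binding to DSG3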
Efflux pump mplx = inhibitors of Candida antifungal efflux pumps expressed in yeast | S. cerevisiae Candida pump triplex, Nile Red efflux | inhibition, % at 10 µM | 0.44% of 330,000 active | AID 485275;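 active = plate passing quality check with inhibition over a set limit, or well fluorescence over plate mean plus 4 SD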;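 also: Nile Red retained in pooled yeast measured as flow cytometry median fluorescence; 0% = buffer negative control and 100% = Enniatin B positive control; higher means more Nile Red kept so more efflux inhibition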
Neddylation inh = cullin neddylation inhibition. TR-FRET cullin neddylation, biochemical. 0.58% of 360,000 active. inhibition, % at 25 µM. P61081+Q13564; in the data active = inhibition above about 36%
Target sequence (P61081 whole entry, looked up): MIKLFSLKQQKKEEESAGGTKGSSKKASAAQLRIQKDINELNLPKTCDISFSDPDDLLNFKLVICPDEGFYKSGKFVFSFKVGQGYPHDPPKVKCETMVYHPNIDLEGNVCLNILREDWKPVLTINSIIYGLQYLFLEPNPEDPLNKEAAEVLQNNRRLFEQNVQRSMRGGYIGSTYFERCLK
Target sequence (Q13564 whole entry, looked up): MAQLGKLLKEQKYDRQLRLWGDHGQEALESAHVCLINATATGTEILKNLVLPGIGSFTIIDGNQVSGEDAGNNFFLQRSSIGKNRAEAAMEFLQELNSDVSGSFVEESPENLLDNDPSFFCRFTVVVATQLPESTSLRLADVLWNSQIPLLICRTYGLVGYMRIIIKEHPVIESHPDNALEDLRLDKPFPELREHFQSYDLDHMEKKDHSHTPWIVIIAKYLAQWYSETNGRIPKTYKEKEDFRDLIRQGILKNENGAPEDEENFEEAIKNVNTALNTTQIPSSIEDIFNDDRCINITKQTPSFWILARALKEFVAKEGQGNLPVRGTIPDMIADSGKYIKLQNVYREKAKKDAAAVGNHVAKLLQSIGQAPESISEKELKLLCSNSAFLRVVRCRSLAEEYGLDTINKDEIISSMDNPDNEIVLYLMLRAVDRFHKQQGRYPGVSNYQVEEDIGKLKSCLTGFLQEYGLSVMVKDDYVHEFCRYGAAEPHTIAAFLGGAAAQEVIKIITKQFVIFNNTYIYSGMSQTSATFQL
Arr AP2 block = blocks beta-arrestin peptide binding to AP2 adaptin; FITC-arrestin peptide / GST-AP2 beads, flow cytometry; AP2 beta2 appendage carries R879A mutation; inhibition, % at 10 µM; 0.31% of 340,000 active; AID 504490;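 active = inhibition above a set limit, near 3 SD of compounds lacking own fluorescence, cut at about 54% in these data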;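 also: plate controls were DMSO wells for no effect and 5 µM unlabelled arrestin peptide for full effect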
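Assay system: GST-AP2 R879A bound to glutathione beads, E. coli-expressed; Medium: PBS with 0.05% Tween 20 and 0.1% BSA; Also added: fluorescein-tagged arrestin peptide at 50 nM final; Timing: 12 min plus 1 h, RT; Measured by: flow cytometry, FL1 (488/535 nm); Evaluation: percent drop in bead-associated FITC signal.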
Neddyl inh conf = cullin neddylation inhibition, confirmation; shares compounds with Neddylation inh; TR-FRET cullin neddylation biochemical assay; calls only at 25 µM; 13% of 1,800 active; AID 652217; in the data active = inhibition above about 40%;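 also: neddylation substrate is the cullin 1 ring ligase complex with SKP2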
The depositor's hits bear a star; i = inactive; . = no result given; + = active, no number.

SMILES	DSG3 Ab inh	Efflux pump mplx	Neddylation inh	Arr AP2 block	others
COc1ccc(NS(=O)(=O)c2ccc(C)c(C(=O)OC(C)C(=O)N3CCOCC3)c2)cc1 (centres undefined)	105.7	0.1	2.1	-10.7
O=[N+]([O-])c1ccc2[nH]c(O)c(N=NC(=S)NCC3CCCO3)c2c1 (centres undefined)	98.9	-0.3	-35.3	6.5
O=c1[nH][nH]c2c1C(C1CCCCC1)OC(C1CCCCC1)C2 (centres undefined)	.	.	10.6	.
COC(=O)C1=C(C)N=C2SC(C#N)=C(N)N2C1c1ccc(OCc2ccccc2)cc1 (centres undefined)	105.5	-0.1	41.9*	-3.4	Neddyl inh conf=i
CN1CCN(C2=C(Cl)C(=O)c3ccccc3C2=O)CC1	.	.	-37.9	41.0
Cc1ccc(NC2c3ncccc3C(=O)N2Cc2cccs2)cc1 (centres undefined)	103.3	-0.1	0.3	5.3
COc1ccc(-c2cc(=O)c3cc(O)ccc3o2)cc1	104.4	0.5	49.8*	25.5
COc1ccc(CCNC(=O)CCOc2ccc(C)cc2)cc1OC	101.8	-0.2	1.1	-3.5
CCc1nc2ccc(C(=O)Nc3cccc(OCC(=O)N(C)C)c3)cn2c1N(CC)CCOC	.	.	2.9	.
Cc1cccc(C(=O)N2CCC(=O)N([C@H](COCc3cccc(C(F)(F)F)c3)Cc3ccccc3)CC2)c1	.	.	2.1	.
Cc1cc(C)n2nc(-c3cnn(C)c3C(F)(F)F)cc2n1	96.8	0.0	42.0*	-0.5	Neddyl inh conf=+
COc1ccc(CNC(=O)C2=CC(c3ccc(OC)c(OC)c3)=NS(=O)(=O)N2C)cc1	90.7	0.1	-5.8	-6.9
Nc1cccc(-c2ccc(CO)o2)c1	79.9	0.0	42.2*	-0.2	Neddyl inh conf=i
O=C1CCC/C(=N\NC(=O)c2ccc(CSc3cccc4cccnc34)cc2)C1	97.0	0.0	45.9*	8.1	Neddyl inh conf=i
Cc1cc(=O)oc2c(C)c(OCC(=O)N3CC[C@@]4(O)CCCC[C@H]4C3)ccc12	90.9	-0.2	44.2*	-2.1	Neddyl inh conf=i
N#Cc1cc(O)c(-n2nnc3ccccc32)cc1C#N	104.2	0.9	39.1*	-10.8	Neddyl inh conf=i
C/C(=N\OCC(=O)N/N=C/c1ccc(C)cc1O)c1cccs1	101.5	0.0	40.5*	6.6
O=C(Nc1ccc2c(c1)C(=O)NC2=O)c1ccc(S(=O)(=O)N2CCCC2)cc1	97.2	0.4	36.9*	-2.9	Neddyl inh conf=i
Cc1ccc(C(=O)N/C(=C/c2ccc(Cl)cc2)C(=O)NCC2CCCO2)cc1 (centres undefined)	101.1	-0.1	2.9	16.2
CC(C)(C)SCCNC(=O)c1ccc(Cl)c([N+](=O)[O-])c1	.	-0.1	-18.7	3.8
O=C(O)CC1c2ccccc2CCN1S(=O)(=O)c1ccccc1 (centres undefined)	104.9	-0.1	-6.9	15.7
Cc1ccc(S(=O)(=O)N2C[C@H]3N(C(=O)OC(C)C)N(C(=O)OC(C)C)C[C@H](OC(=O)NC4CCCC4)[C@@]3(O)C2)cc1	113.8	.	5.2	.
C/C(=N\NC(=O)COc1ccc([N+](=O)[O-])cc1)C(C)(C)C	104.8	0.0	-9.9	8.6
Cc1ccc(C(=O)N/N=C/c2cn(Cc3ccccc3)c3ccccc23)cn1	120.0	-0.1	0.0	1.5
Cc1cc(NC(c2cccnc2)c2ccc3cccnc3c2O)no1 (centres undefined)	100.2	0.0	-6.9	32.2
SMILES	DSG3 Ab inh	Efflux pump mplx	Neddylation inh	Arr AP2 block	others
COc1ccc(/C=N/NC(=O)c2ccc(COc3cccc4cccnc34)cc2)cc1OC	5.2*	0.4	35.0	-14.3
O=C(/C=C/c1cccc(F)c1)NCc1ccc2c(c1)OCO2	115.2	0.5	-16.5	-4.5
Cc1cc(NCCCCCCCNc2cc(C)nc3cc([N+](=O)[O-])ccc23)c2ccc([N+](=O)[O-])cc2n1	82.4	.	45.5*	26.5
COc1ccccc1/C=N/NC(=O)c1cc2c(ccc3ccccc32)o1	.	0.0	59.8*	1.0	Neddyl inh conf=i
CCOC(=O)Cc1csc(NC(=O)/C=C/c2ccc(OC)cc2)n1	101.1	0.0	-7.1	12.8
O=C(C[n+]1ccc2ccccc2c1)c1cccc2ccccc12	106.6	0.1	-13.3	-9.9
COc1cc(NC(=O)c2cc(-c3ccco3)on2)c(OC)cc1Cl	105.5	-0.2	40.9*	7.7	Neddyl inh conf=i
CCOc1ccc2oc(C(=O)NCC3CCCO3)c(C)c2c1 (centres undefined)	106.6	-1.4	45.8*	-2.4	Neddyl inh conf=+
